Results reported in ChEMBL document CHEMBL3272120, “2,5,5-Trimethylthiazolidine-4-carboxylic acid, a D(-)-penicillamine-directed pseudometabolite of ethanol. Detoxication mechanism for acetaldehyde” (1978).
Active and inactive are the calls of the source. The rule behind the calls is not given here.

How the values were obtained:
[1] = test system: Rattus norvegicus; assay: Detoxification of acetaldehyde in aldehyde dehydrogenase inhibitor disuifiram/ethanol-treated rat assessed as reduction of blood acetaldehyde level at 8 mmol/kg, ip administered 1 hr prior to ethanol treatment measured after 1 hr by head space gas chromatographic analysis
[2] = test system: Rattus norvegicus; assay: (§1) Detoxification of acetaldehyde in aldehyde dehydrogenase inhibitor disuifiram/ethanol-1-[14C]-treated Sprague-Dawley rat assessed as [14C]-3-acetyl-2-methylthiazolidine-4-carboxylic acid excretion in urine by measuring administered dose of ethanol-1-[14C] at 8.3 mmol/kg, ip administered 1 hr prior to 65 mmol/kg ethanol-1-[14C] treatment measured for 24 hrs by inverse isotope dilution method in presence of Ac2O relative to control; type: functional; design: scale not given: the % may be the effect or the level left
Outline: (§2)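 Male Sprague-Dawley rats (190–280 g), given the test agent 1 h before ethanol-1-14C (65 mmol/kg, 200 mg/mL in isotonic saline, 0.8–1.4 μCi/rat), or at the same time as it for the simultaneous-dosing lines. Held in metabolism cages for 24 h. Urine plus washings were filtered and 400 mg unlabeled carrier added. The mix was acetylated with Ac2O, purified by preparative TLC and recrystallized from EtOAc to constant specific activity. Radioactivity was then scintillation counted.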

[3] = test system: Rattus norvegicus; assay: as §1, with “ethanol-1-[14C]-treated” for “aldehyde dehydrogenase inhibitor disuifiram/ethanol-1-[14C]-treated”, “acid” for “acid excretion”, “10” for “8.3”; type: functional
Outline: as §2

[4] = test system: Rattus norvegicus; assay: as §1, with “ethanol-1-[14C]-treated” for “aldehyde dehydrogenase inhibitor disuifiram/ethanol-1-[14C]-treated”, “7.4” for “8.3”, “po” for “ip”; type: functional
Outline: as §2

[5] = test system: Rattus norvegicus; assay: (§3) Detoxification of acetaldehyde in ethanol-1-[14C]-treated Sprague-Dawley rat assessed as [14C]-3-acetyl-2,5,5-trimethylthiazolidine-4-carboxylic acid excretion in urine by measuring administered dose of ethanol-1-[14C] at 8 mmol/kg, po administered with 65 mmol/kg ethanol-1-[14C] measured for 24 hrs by inverse isotope dilution method in presence of Ac2O relative to control; type: functional
Outline: as §2

[6] = test system: Rattus norvegicus; assay: (§4) Detoxification of acetaldehyde in ethanol-1-[14C]-treated Sprague-Dawley rat assessed as [14C]-3-acetyl-2,5,5-trimethylthiazolidine-4-carboxylic acid excretion in urine by measuring administered dose of ethanol-1-[14C] at 8.1 mmol/kg, ip administered 1 hr prior to 65 mmol/kg ethanol-1-[14C] treatment measured for 24 hrs by inverse isotope dilution method in presence of Ac2O relative to control; type: functional
Outline: as §2

[7] = test system: Rattus norvegicus; assay: as §4, with “aldehyde dehydrogenase inhibitor pyrogallol/ethanol-1-[14C]-treated” for “ethanol-1-[14C]-treated”; type: functional; design: scale not given: the % may be the effect or the level left
Outline: as §2

[8] = test system: Rattus norvegicus; assay: as §3, with “8.1” for “8”; type: functional
Outline: as §2

[9] = test system: Rattus norvegicus; assay: as §1, with “[14C]-3-acetyl-2,5,5-trimethylthiazolidine-4-carboxylic” for “[14C]-3-acetyl-2-methylthiazolidine-4-carboxylic”, “2” for “8.3”, “first dose at 0.25 hrs” for “1 hr”, “43.5” for “65”, “treatment followed by 4 doses of compound at 0.75 hrs, 3 hrs, 5 hrs, 7 hrs” for “treatment”; type: functional; design: scale not given: the % may be the effect or the level left
[10] = test system: Rattus norvegicus; assay: as §1, with “[14C]-3-acetyl-2,5,5-trimethylthiazolidine-4-carboxylic” for “[14C]-3-acetyl-2-methylthiazolidine-4-carboxylic”, “8.1” for “8.3”, “po” for “ip”; type: functional; design: scale not given: the % may be the effect or the level left
Outline: as §2

[11] = test system: Rattus norvegicus; assay: as §4, with “aldehyde dehydrogenase inhibitor pargyline/ethanol-1-[14C]-treated” for “ethanol-1-[14C]-treated”; type: functional; design: scale not given: the % may be the effect or the level left
Outline: as §2

[12] = test system: Rattus norvegicus; assay: as §4, with “po” for “ip”; type: functional
Outline: as §2

In the case of `NC(CCS)C(=O)O` (racemic), the Activity [1] is reported as “inactive”.

For `NC(CCSSCCC(N)C(=O)O)C(=O)O` (racemic), the Activity [1] was “inactive”.

For `NC1CCSC1=O` (racemic), the Activity [1] was “inactive”.

For `N[C@@H](CS)C(=O)O` (stereo in doubt), the Activity [1] was “inactive”.

With `N[C@@H](CS)C(=O)O` (stereo in doubt; 2) the Activity [1] was “inactive”.

For `N[C@@H](CS)C(=O)O` (stereo in doubt; 2) [CYSTEINE], the Activity [2] was 0% and the Activity [3] was 0%.

For `CC(=O)N[C@@H](CS)C(=O)O` [ACETYLCYSTEINE], the Activity [1] was “inactive” and the Activity [4] was 0%.

In the case of `CC(=O)NC(C(=O)O)C(C)(C)S` (centres undefined) [N-ACETYL PENICILLAMINE], the Activity [1] is reported as “inactive” and the Activity [5] is reported as 0%.

With `CC(C)(S)[C@@H](N)C(=O)O` [PENICILLAMINE] the Activity [6] was 0.5%, the Activity [7] was 1.1% and the Activity [8] was 0.4%. For the same compound, the Activity [9] was 7.6%, the Activity [1] was “Active” and the Activity [10] was 2.7%. For the same compound, the Activity [11] was 3.3% and the Activity [12] was 1.2%.
